According to ChEMBL document CHEMBL2434847, “Design, synthesis, and structure-activity relationships of novel 6,7-disubstituted-4-phenoxyquinoline derivatives as potential antitumor agents” (Eur J Med Chem, 2013):

Experiments:
[1] = Cytotoxicity against human U87MG cells after 72 hrs by MTT assay; format: functional, cell-based, U-87MG ATCC; conditions: U-87 MG
Summary of the method: (§1)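 Cells grown in MEM with 10% FBS; about 4 × 10³ cells per well, preincubated 24 h at 37 °C in 5% CO₂, then exposed to compound for 72 h. Each line tested three times; IC50 is mean of three determinations.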

MKN-45 = assay: Cytotoxicity against human MKN45 cells after 72 hrs by MTT assay; conditions: MKN-45, 72 h
A549 = assay: Cytotoxicity against human A549 cells after 72 hrs by MTT assay; format: functional, cell-based; conditions: A549, 72 h; summary of the method: as §1
HT-29 = assay: Cytotoxicity against human HT-29 cells after 72 hrs by MTT assay; conditions: HT-29, 72 h
[2] = Cytotoxicity against human H460 cells after 72 hrs by MTT assay; conditions: NCI-H460, 72 h

Structure (SMILES)	IC50 [1] [nM]	IC50 (MKN-45) [nM]	IC50 (A549) [nM]	IC50 (HT-29) [nM]	IC50 [2] [nM]
COc1cc2c(Oc3ccc(NC(=O)c4cc(-c5ccccc5)ccn4)cc3F)ccnc2cc1OCCCN1CCCC1	1010	210	1580	120	130
COc1cc2c(Oc3ccc(NC(=O)c4cc(-c5ccc(C(F)(F)F)cc5)ccn4)cc3F)ccnc2cc1OCCCN1CCCC1	–	260	–	720	250
COc1ccc(-c2ccnc(C(=O)Nc3ccc(Oc4ccnc5cc(OCCCN6CCOCC6)c(OC)cc45)c(F)c3)c2)cc1	–	1150	–	1340	3120
COc1ccc(-c2ccnc(C(=O)Nc3ccc(Oc4ccnc5cc(OCCCN6CCCCC6)c(OC)cc45)c(F)c3)c2)cc1	–	570	–	690	200
COc1cc2c(Oc3ccc(NC(=O)c4cc(-c5ccc(C(F)(F)F)cc5)ccn4)cc3F)ccnc2cc1OCCCN1CCOCC1	–	78800	–	5070	52700
COc1cc2c(Oc3ccc(NC(=O)c4nccc(-c5ccc(F)cc5)n4)cc3F)ccnc2cc1OCCCN1CCOCC1	–	360	–	110	220
COc1cc2c(Oc3ccc(NC(=O)c4nccc(-c5ccc(F)cc5F)n4)cc3F)ccnc2cc1OCCCN1CCCCC1	780	1120	470	400	550
COc1ccc(-c2ccnc(C(=O)Nc3ccc(Oc4ccnc5cc(OCCCN6CCN(C)CC6)c(OC)cc45)c(F)c3)c2)cc1	–	250	–	390	370
COc1cc2c(Oc3ccc(NC(=O)c4nccc(-c5ccc(F)cc5)n4)cc3F)ccnc2cc1OCCCN1CCCC1	1130	490	990	160	300
COc1cc2c(Oc3ccc(NC(=O)c4cc(-c5ccccc5C)ccn4)cc3F)ccnc2cc1OCCCN1CCN(C)CC1	2030	240	1330	180	150
COc1cc2c(Oc3ccc(NC(=O)c4nccc(-c5ccc(F)cc5)n4)cc3F)ccnc2cc1OCCCN1CCCCC1	–	930	–	120	240
COc1cc2c(Oc3ccc(NC(=O)c4cc(-c5ccc(F)cc5)ccn4)cc3F)ccnc2cc1OCCCN1CCN(C)CC1	–	510	–	1460	430
COc1cc2c(Oc3ccc(NC(=O)c4cc(-c5ccccc5)ccn4)cc3F)ccnc2cc1OCCCN1CCN(C)CC1	1010	150	340	82	91
COc1ccc(-c2ccnc(C(=O)Nc3ccc(Oc4ccnc5cc(OCCCN6CCCC6)c(OC)cc45)c(F)c3)c2)c(OC)c1	–	740	–	630	520
COc1cc2c(Oc3ccc(NC(=O)c4cc(-c5ccccc5F)ccn4)cc3F)ccnc2cc1OCCCN1CCCC1	610	230	430	230	140
COc1cc2c(Oc3ccc(NC(=O)c4cc(-c5ccc(C(F)(F)F)cc5)ccn4)cc3F)ccnc2cc1OCCCN1CCCCC1	1630	870	1640	230	360
COc1cc2c(Oc3ccc(NC(=O)c4nccc(-c5ccc(C)cc5)n4)cc3F)ccnc2cc1OCCCN1CCOCC1	2400	310	2240	240	300
COc1cc2c(Oc3ccc(NC(=O)c4cc(-c5ccc(C)cc5)ccn4)cc3F)ccnc2cc1OCCCN1CCCCC1	–	1670	–	340	160
COc1ccc(-c2ccnc(C(=O)Nc3ccc(Oc4ccnc5cc(OCCCN6CCOCC6)c(OC)cc45)c(F)c3)c2)c(OC)c1	–	6680	–	1530	12700
COc1cc2c(Oc3ccc(NC(=O)c4nccc(-c5ccc(C)cc5)n4)cc3F)ccnc2cc1OCCCN1CCCCC1	1140	580	900	620	230
COc1cc2c(Oc3ccc(NC(=O)c4cc(-c5ccccc5F)ccn4)cc3F)ccnc2cc1OCCCN1CCN(C)CC1	–	150	–	220	140
COc1cc2c(Oc3ccc(NC(=O)c4nccc(-c5ccc(C)cc5)n4)cc3F)ccnc2cc1OCCCN1CCN(C)CC1	–	340	–	210	160

Structure (SMILES)	IC50 [1] [nM]	IC50 (MKN-45) [nM]	IC50 (A549) [nM]	IC50 (HT-29) [nM]	IC50 [2] [nM]
COc1cc2c(Oc3ccc(NC(=O)c4nccc(-c5ccccc5)n4)cc3F)ccnc2cc1OCCCN1CCCC1	–	1360	–	390	1120
COc1cc2c(Oc3ccc(NC(=O)c4cc(-c5ccc(C)cc5)ccn4)cc3F)ccnc2cc1OCCCN1CCOCC1	6790	440	3450	290	570
COc1cc2c(Oc3ccc(NC(=O)c4cc(-c5ccc(F)cc5)ccn4)cc3F)ccnc2cc1OCCCN1CCCCC1	12500	1240	10100	1370	250
COc1cc2c(Oc3ccc(NC(=O)c4cc(-c5ccccc5F)ccn4)cc3F)ccnc2cc1OCCCN1CCCCC1	–	180	–	320	130
COc1cc2c(Oc3ccc(NC(=O)c4cc(-c5ccccc5)ccn4)cc3F)ccnc2cc1OCCCN1CCCCC1	790	270	1800	270	120
COc1cc2c(Oc3ccc(NC(=O)c4cc(-c5ccc(C)cc5)ccn4)cc3F)ccnc2cc1OCCCN1CCCC1	560	440	1060	350	160
COc1cc2c(Oc3ccc(NC(=O)c4nccc(-c5ccc(F)cc5F)n4)cc3F)ccnc2cc1OCCCN1CCOCC1	–	960	–	2190	1030
COc1cc2c(Oc3ccc(NC(=O)c4nccc(-c5ccccc5)n4)cc3F)ccnc2cc1OCCCN1CCCCC1	–	1030	–	260	330
COc1cc2c(Oc3ccc(NC(=O)c4cc(-c5ccccc5F)ccn4)cc3F)ccnc2cc1OCCCN1CCOCC1	3030	1310	3990	400	680
COc1cc2c(Oc3ccc(NC(=O)c4cc(-c5ccccc5)ccn4)cc3F)ccnc2cc1OCCCN1CCOCC1	1280	280	3450	330	350
COc1ccc(-c2ccnc(C(=O)Nc3ccc(Oc4ccnc5cc(OCCCN6CCCC6)c(OC)cc45)c(F)c3)c2)cc1	–	150	–	350	200
COc1cc2c(Oc3ccc(NC(=O)c4cc(-c5ccccc5C)ccn4)cc3F)ccnc2cc1OCCCN1CCCC1	–	440	–	1150	420
COc1ccc(-c2ccnc(C(=O)Nc3ccc(Oc4ccnc5cc(OCCCN6CCN(C)CC6)c(OC)cc45)c(F)c3)c2)c(OC)c1	–	330	–	420	430
COc1cc2c(Oc3ccc(NC(=O)c4nccc(-c5ccc(F)cc5F)n4)cc3F)ccnc2cc1OCCCN1CCN(C)CC1	780	440	660	480	450
COc1cc2c(Oc3ccc(NC(=O)c4nccc(-c5ccc(F)cc5)n4)cc3F)ccnc2cc1OCCCN1CCN(C)CC1	910	90	680	42	63
COc1cc2c(Oc3ccc(NC(=O)c4cc(-c5ccc(C(F)(F)F)cc5)ccn4)cc3F)ccnc2cc1OCCCN1CCN(C)CC1	–	330	–	200	160
COc1cc2c(Oc3ccc(NC(=O)c4nccc(-c5ccccc5)n4)cc3F)ccnc2cc1OCCCN1CCOCC1	1350	260	510	150	240
COc1cc2c(Oc3ccc(NC(=O)c4cc(-c5ccc(F)cc5)ccn4)cc3F)ccnc2cc1OCCCN1CCCC1	1780	350	1800	430	370
COc1cc2c(Oc3ccc(NC(=O)c4cc(-c5ccc(F)cc5)ccn4)cc3F)ccnc2cc1OCCCN1CCOCC1	–	870	–	1000	1870
COc1cc2c(Oc3ccc(NC(=O)c4cc(-c5ccccc5C)ccn4)cc3F)ccnc2cc1OCCCN1CCOCC1	–	1140	–	1050	2130
COc1cc2c(Oc3ccc(NC(=O)c4nccc(-c5ccc(C)cc5)n4)cc3F)ccnc2cc1OCCCN1CCCC1	–	240	–	670	440
